Measurements: ChEMBL document CHEMBL1137729, “Synthesis, evaluation and 3D QSAR analysis of novel estradiol-RGD octapeptide conjugates with oral anti-osteoporosis activity” (Eur J Med Chem, 2009)
Residues, ends and D or L forms follow the SMILES beside them. *: point of attachment. Succinyl(O17-estradiol) = C[C@]12CC[C@@H]3c4ccc(O)cc4CC[C@H]3[C@@H]1CC[C@@H]2OC(=O)CCC(=O)*; Acetyl(estradiol-3-yloxy) = C[C@]12CC[C@@H]3c4ccc(OCC(=O)*)cc4CC[C@H]3[C@@H]1CC[C@@H]2O

Tests used:
Mus musculus [1] = assay: Antiosteoporosis activity in ovariectomized ICR mouse assessed as weight of dry femur at 110.3 nmol/kg, po treated for 4 weeks measured after 1 day of last treatment; type: functional
Procedure, shortened: (§1)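 Left femur taken the day after the last dose, cleaned of muscle, length measured, defatted in chloroform–methanol (2:1, 2×3 h), dried 120 °C 6 h and weighed, ashed 800 °C 8 h and weighed. Mineral content = ash/dry weight; femur ash dissolved in 6 N HCl, diluted, calcium by o-methylphenolphthalein complexone. n = 12.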

Mus musculus [2] = assay: Antiosteoporosis activity in ovariectomized ICR mouse assessed as calcium level in serum at 110.3 nmol/kg, po treated for 4 weeks measured after 1 day of last treatment by o-methyl-phenolphthalein method; type: functional
Procedure, shortened: (§2)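 Ovariectomized female mice dosed orally with 110.3 nmol/kg in 0.5% carboxymethylcellulose once daily for 4 weeks, starting day 5 after surgery. Blood taken from the orbit the day after the last dose, stood 30 min, centrifuged 3000g for 20 min, serum stored at −20 °C. Calcium read by o-methylphenolphthalein complexone; phosphorus by molybdenum blue.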

Mus musculus [3] = assay: Antiosteoporosis activity in ovariectomized ICR mouse assessed as phosphorous content in femur at 110.3 nmol/kg, po treated for 4 weeks measured after 1 day of last treatment by molybdenum blue method; type: functional
Mus musculus [4] = assay: Toxicity in ovariectomized ICR mouse assessed as spleen weight at 110.3 nmol/kg, po treated for 4 weeks measured after 1 day of last treatment; type: organism-based; conditions: in vivo, 24 h
Procedure, shortened: (§3)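 OVX mice dosed orally once daily with 110.3 nmol/kg in 0.5% carboxymethylcellulose for 4 weeks. The day after the last dose, mice were anesthetized with pentobarbital (40.0 mg/kg ip) and killed; uteri, lungs, livers and spleens were removed and weighed directly and their morphology noted.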

Mus musculus [5] = assay: Toxicity in ovariectomized ICR mouse assessed as effect on uterine weight at 110.3 nmol/kg, po treated for 4 weeks measured after 1 day of last treatment; type: organism-based; conditions: in vivo, 24 h; procedure, shortened: as §3
Mus musculus [6] = assay: Toxicity in ovariectomized ICR mouse assessed as kidney weight at 110.3 nmol/kg, po treated for 4 weeks measured after 1 day of last treatment; type: organism-based; conditions: in vivo, 24 h
Mus musculus [7] = assay: Toxicity in ovariectomized ICR mouse assessed as effect on tail bleeding time at 110.3 nmol/kg, po treated for 4 weeks measured after 90 mins of last treatment; type: organism-based; conditions: in vivo, 1.5 h
Procedure, shortened: (§4)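 OVX mice received 110.3 nmol/kg orally in 0.5% carboxymethylcellulose daily for 4 weeks. At 30 and 90 min after the last dose, a 2 mm tail cut was made with the mouse in a tube holder; blood was blotted every 30 s until bleeding stopped, and the time was recorded as bleeding time.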

Mus musculus [8] = assay: Antiosteoporosis activity in ovariectomized ICR mouse assessed as phosphorous level in serum at 110.3 nmol/kg, po treated for 4 weeks measured after 1 day of last treatment by molybdenum blue method; type: functional; procedure, shortened: as §2
Mus musculus [9] = assay: Toxicity in ovariectomized ICR mouse assessed as effect on tail bleeding time at 110.3 nmol/kg, po treated for 4 weeks measured after 30 mins of last treatment; type: organism-based; conditions: in vivo, 0.5 h; procedure, shortened: as §4
Mus musculus [10] = assay: Toxicity in ovariectomized ICR mouse assessed as lung weight at 110.3 nmol/kg, po treated for 4 weeks measured after 1 day of last treatment; type: organism-based; conditions: in vivo, 24 h; procedure, shortened: as §3
Mus musculus [11] = assay: Antiosteoporosis activity in ovariectomized ICR mouse assessed as mineral content in femur at 110.3 nmol/kg, po treated for 4 weeks measured after 1 day of last treatment; type: functional
Procedure, shortened: as §1, with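 “Female mice, ovariectomized (sham: laparotomy only); from day 5 post-surgery dosed orally once daily with 110.3 nmol/kg in 0.2 ml 0.5% carboxymethylcellulose for 4 weeks (vehicle to OVX/sham). Left” for “Left”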

Mus musculus [12] = assay: Toxicity in ovariectomized ICR mouse assessed as liver weight at 110.3 nmol/kg, po treated for 4 weeks measured after 1 day of last treatment; type: organism-based; conditions: in vivo, 24 h; procedure, shortened: as §3
Mus musculus [13] = assay: Antiosteoporosis activity in ovariectomized ICR mouse assessed as length of femur at 110.3 nmol/kg, po treated for 4 weeks measured after 1 day of last treatment; type: functional
Procedure, shortened: as §1, with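 “Female mice, ovariectomized (sham: laparotomy only); from day 5 post-surgery dosed orally once daily with 110.3 nmol/kg in 0.2 ml 0.5% carboxymethylcellulose for 4 weeks (vehicle to OVX/sham). Left” for “Left”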

Mus musculus [14] = assay: Antiosteoporosis activity in ovariectomized ICR mouse assessed as weight of femur ash at 110.3 nmol/kg, po treated for 4 weeks measured after 1 day of last treatment; type: functional
Procedure, shortened: as §1, with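 “Female mice, ovariectomized (sham: laparotomy only); from day 5 post-surgery dosed orally once daily with 110.3 nmol/kg in 0.2 ml 0.5% carboxymethylcellulose for 4 weeks (vehicle to OVX/sham). Left” for “Left”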

Mus musculus [15] = assay: Antiosteoporosis activity in ovariectomized ICR mouse assessed as calcium content in femur at 110.3 nmol/kg, po treated for 4 weeks measured after 1 day of last treatment by o-methyl-phenolphthalein; type: functional
Procedure, shortened: as §1, with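 “Female mice, ovariectomized (sham: laparotomy only); from day 5 post-surgery dosed orally once daily with 110.3 nmol/kg in 0.2 ml 0.5% carboxymethylcellulose for 4 weeks (vehicle to OVX/sham). Left” for “Left”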

SMILES	Activity (Mus musculus [1])	Activity (Mus musculus [2])	Activity (Mus musculus [3])	Activity (Mus musculus [4])	Activity (Mus musculus [5])	Activity (Mus musculus [6])	Time (Mus musculus [7])	Activity (Mus musculus [8])	Time (Mus musculus [9])	Activity (Mus musculus [10])	Activity (Mus musculus [11])	Activity (Mus musculus [12])	Activity (Mus musculus [13])	Activity (Mus musculus [14])	Activity (Mus musculus [15])
C[C@]12CC[C@@H]3c4ccc(OCC(=O)N[C@@H](CCCNC(=N)N)C(=O)NCC(=O)N[C@@H](CC(=O)O)C(=O)N[C@@H](CO)C(=O)O)cc4CC[C@H]3[C@@H]1CC[C@@H]2O ({Acetyl(estradiol-3-yloxy)}-RGDS-OH)	53.89 mg	3.23 mM	20.24%	0.142 g	0.064 g	0.193 g	577 s	2.98 mM	582 s	0.128 g	0.605%	1.492 g	1.646 cm	34.08 mg	58.76%
C[C@]12CC[C@@H]3c4ccc(OCC(=O)N[C@@H](CCCNC(=N)N)C(=O)NCC(=O)N[C@@H](CC(=O)O)C(=O)N[C@@H](Cc5ccccc5)C(=O)O)cc4CC[C@H]3[C@@H]1CC[C@@H]2O ({Acetyl(estradiol-3-yloxy)}-RGDF-OH)	53.87 mg	3.24 mM	20.09%	0.177 g	0.067 g	0.159 g	560 s	3.19 mM	557 s	0.112 g	0.596%	1.336 g	1.669 cm	33.56 mg	57.42%
CC(C)[C@H](NC(=O)[C@H](CC(=O)O)NC(=O)CNC(=O)[C@H](CCCNC(=N)N)NC(=O)CCC(=O)O[C@H]1CC[C@H]2[C@@H]3CCc4cc(O)ccc4[C@H]3CC[C@]12C)C(=O)O ({Succinyl(O17-estradiol)}-RGDV-OH)	54.01 mg	3.26 mM	20.14%	0.149 g	0.064 g	0.178 g	560 s	3.04 mM	551 s	0.125 g	0.612%	1.55 g	1.672 cm	33.7 mg	57.49%
C[C@]12CC[C@@H]3c4ccc(O)cc4CC[C@H]3[C@@H]1CC[C@@H]2O [ESTRADIOL]	–	3.24 mM	19.81%	0.144 g	0.108 g	0.173 g	441 s	3.01 mM	417 s	0.12 g	0.608%	1.552 g	1.642 cm	32.22 mg	57.28%
C[C@]12CC[C@@H]3c4ccc(O)cc4CC[C@H]3[C@@H]1CC[C@@H]2OC(=O)CCC(=O)N[C@@H](CCCNC(=N)N)C(=O)NCC(=O)N[C@@H](CC(=O)O)C(=O)N[C@@H](CO)C(=O)O ({Succinyl(O17-estradiol)}-RGDS-OH)	53.78 mg	3.18 mM	20.37%	0.15 g	0.063 g	0.182 g	561 s	3.01 mM	575 s	0.12 g	0.604%	1.537 g	1.659 cm	34.17 mg	59.34%
CC(C)[C@H](NC(=O)[C@H](CC(=O)O)NC(=O)CNC(=O)[C@H](CCCNC(=N)N)NC(=O)COc1ccc2c(c1)CC[C@@H]1[C@@H]2CC[C@]2(C)[C@@H](O)CC[C@@H]12)C(=O)O ({Acetyl(estradiol-3-yloxy)}-RGDV-OH)	53.97 mg	3.22 mM	20.24%	0.133 g	0.064 g	0.167 g	577 s	2.99 mM	569 s	0.109 g	0.611%	1.4 g	1.67 cm	33.99 mg	57.84%
C[C@]12CC[C@@H]3c4ccc(OCC(=O)N[C@@H](CCCNC(=N)N)C(=O)NCC(=O)N[C@@H](CC(=O)O)C(=O)N[C@@H](Cc5ccccc5)C(=O)N[C@@H](CCCNC(=N)N)C(=O)NCC(=O)N[C@@H](CC(=O)O)C(=O)N[C@@H](Cc5ccccc5)C(=O)O)cc4CC[C@H]3[C@@H]1CC[C@@H]2O ({Acetyl(estradiol-3-yloxy)}-RGDFRGDF-OH)	56.96 mg	3.05 mM	21.33%	0.131 g	0.061 g	0.169 g	585 s	3.01 mM	592 s	0.119 g	0.623%	1.439 g	1.641 cm	36.74 mg	63.92%
C[C@]12CC[C@@H]3c4ccc(OCC(=O)N[C@@H](CCCNC(=N)N)C(=O)NCC(=O)N[C@@H](CC(=O)O)C(=O)N[C@@H](CO)C(=O)N[C@@H](CCCNC(=N)N)C(=O)NCC(=O)N[C@@H](CC(=O)O)C(=O)N[C@@H](CO)C(=O)O)cc4CC[C@H]3[C@@H]1CC[C@@H]2O ({Acetyl(estradiol-3-yloxy)}-RGDSRGDS-OH)	56.6 mg	3.01 mM	21.56%	0.133 g	0.062 g	0.17 g	559 s	2.91 mM	564 s	0.11 g	0.626%	1.448 g	1.657 cm	36.42 mg	63.12%
C[C@]12CC[C@@H]3c4ccc(O)cc4CC[C@H]3[C@@H]1CC[C@@H]2OC(=O)CCC(=O)N[C@@H](CCCNC(=N)N)C(=O)NCC(=O)N[C@@H](CC(=O)O)C(=O)N[C@@H](Cc1ccccc1)C(=O)O ({Succinyl(O17-estradiol)}-RGDF-OH)	54 mg	3.21 mM	20.56%	0.135 g	0.06 g	0.16 g	568 s	3.01 mM	576 s	0.109 g	0.605%	1.266 g	1.64 cm	33.87 mg	59.36%
C[C@]12CC[C@@H]3c4ccc(O)cc4CC[C@H]3[C@@H]1CC[C@@H]2OC(=O)CCC(=O)N[C@@H](CCCNC(=N)N)C(=O)NCC(=O)N[C@@H](CC(=O)O)C(=O)N[C@@H](CO)C(=O)N[C@@H](CCCNC(=N)N)C(=O)NCC(=O)N[C@@H](CC(=O)O)C(=O)N[C@@H](CO)C(=O)O ({Succinyl(O17-estradiol)}-RGDSRGDS-OH)	56.41 mg	3 mM	21.4%	0.149 g	0.065 g	0.174 g	556 s	2.6 mM	562 s	0.116 g	0.625%	1.479 g	1.665 cm	36.48 mg	65.16%
